Calls of active or inactive are those of the source. The calls are words filed in the database; no cut-off is given here.
Legend:
Assay type in all cases: cell-based
SKNBE2 = test: Modulation of Gal4-fused VP16 expressed in SKNBE(2) cells co-transfected with UAS repoter gene assessed as increase in luciferase activity at 0.02 to 200 uM incubated for 18 hrs by luciferase reporter gene assay; details: Human alphaherpesvirus 2, filed as modulator, dose 0.02-200 µM
Method in brief: (§1)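 Cells in 10-cm dishes were transfected with Gal4-VP16 expression plasmid (2 μg) plus 5xUAS-luciferase reporter (2 μg) for 18 h. They were replated at 10,000 cells/well for 4 h, then given ligand or vehicle (water, ethanol or DMSO) in quadruplicate for 18 h. Luciferase was read with Britelite Plus. Fold change is versus vehicle-treated cells, with one-way ANOVA versus vehicle.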

[1] = molecular target: Nuclear receptor subfamily 4 group A member 2 (Homo sapiens) (UniProt P43354); test: Modulation of full length human Nurr1 expressed in SKNBE(2) cells co-transfected with RXRalpha and luciferase reporter plasmid harboring NurRE response element assessed as increase in luciferase activity incubated for 18 hrs by luciferase-reporter gene assay; details: SKNBE2, filed as modulator, dose 0.0002-200 µM
Sequence of Nuclear receptor subfamily 4 group A member 2 (Homo sapiens) (P43354 whole entry): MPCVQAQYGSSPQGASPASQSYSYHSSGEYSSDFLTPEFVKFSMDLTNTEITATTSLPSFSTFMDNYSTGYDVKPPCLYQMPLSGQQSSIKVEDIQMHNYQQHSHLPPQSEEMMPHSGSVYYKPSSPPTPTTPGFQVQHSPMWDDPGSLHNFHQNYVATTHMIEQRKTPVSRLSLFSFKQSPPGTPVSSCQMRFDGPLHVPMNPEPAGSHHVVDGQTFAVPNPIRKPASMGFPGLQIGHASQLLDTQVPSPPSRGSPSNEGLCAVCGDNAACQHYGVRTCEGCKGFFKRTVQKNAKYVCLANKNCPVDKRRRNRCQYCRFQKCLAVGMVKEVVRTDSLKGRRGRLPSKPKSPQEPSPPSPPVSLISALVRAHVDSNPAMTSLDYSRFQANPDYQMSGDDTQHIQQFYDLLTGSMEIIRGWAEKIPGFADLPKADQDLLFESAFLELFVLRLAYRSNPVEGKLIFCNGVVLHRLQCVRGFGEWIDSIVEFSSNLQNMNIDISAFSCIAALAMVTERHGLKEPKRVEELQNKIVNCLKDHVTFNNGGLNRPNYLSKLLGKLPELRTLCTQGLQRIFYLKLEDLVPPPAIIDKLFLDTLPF
Method in brief: (§2)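 SK-N-BE(2)-C cells were kept in 1:1 EMEM/F12 with 10% FBS at 37°C and 5% CO2. They were cotransfected with full-length Nurr1 (1 μg), full-length RXRα (1 μg) and 3xNBRE- or 3xNurRE-luc reporter (6 μg) for 18 h, replated at 10,000 cells/well for 4 h, and then treated with ligand or vehicle in quadruplicate for 18 h. The readout was luciferase luminescence as fold over vehicle, reported as mean ± s.e.m. (n=4) from 2 independent experiments, one-way ANOVA.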

SK-N-BE(2) = test: Cytotoxicity in human SKNBE2 cells assessed as reduction in cell viability at 0.02 to 200 uM incubated for 18 hrs by Cell Titer-Glo assay; details: dose 0.02-200 µM
Method in brief: (§3)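 Cells seeded at 1.5 million per 10-cm dish. Next day they were replated at 10,000 cells/well and rested 4 h. Ligand or vehicle (water, ethanol or DMSO, by ligand) was added in dose-response format in quadruplicate. After 18 h, viability was read by CellTiter-Glo luminescence. Data are mean ± s.e.m., generally representative of 2 independent experiments. One-way ANOVA versus vehicle.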

[2] = molecular target: Nuclear receptor subfamily 4 group A member 2 (Homo sapiens) (UniProt P43354); test: Modulation of full length human Nurr1 expressed in HEK293T cells co-transfected with RXRalpha and luciferase reporter plasmid harboring NBRE response element assessed as increase in luciferase activity incubated for 18 hrs by luciferase-reporter gene assay; details: filed as modulator, dose 0.0002-200 µM
Method in brief: (§4)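 Full-length Nurr1 plasmid, alone (2 μg) or 1 μg plus full-length RXRα (1 μg), cotransfected with 3xNBRE- or 3xNurRE-luciferase reporter (6 μg) using Lipofectamine 2000, 18 h. Cells replated at 10,000/well for 4 h. Four ligand concentrations, or vehicle (water, ethanol or DMSO), added in quadruplicate for 18 h. Luciferase read. Fold change vs vehicle, mean ± s.e.m., one-way ANOVA vs vehicle.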

[3] = molecular target: Nuclear receptor subfamily 4 group A member 2 (Homo sapiens) (UniProt P43354); test: Modulation of full length human Nurr1 expressed in HEK293T cells co-transfected with luciferase reporter plasmid harboring NurRE response element assessed as increase in luciferase activity incubated for 18 hrs by luciferase-reporter gene assay; details: filed as modulator, dose 0.002-200 µM; method in brief: as §4
[4] = molecular target: Nuclear receptor subfamily 4 group A member 2 (Homo sapiens) (UniProt P43354); test: Modulation of full length human Nurr1 expressed in SKNBE(2) cells co-transfected with luciferase reporter plasmid harboring NurRE response element assessed as increase in luciferase activity incubated for 18 hrs by luciferase-reporter gene assay; details: SKNBE2, filed as modulator, dose 0.002-200 µM
[5] = molecular target: Nuclear receptor subfamily 4 group A member 2 (Homo sapiens) (UniProt P43354); test: Modulation of full length human Nurr1 expressed in SKNBE(2) cells co-transfected with luciferase reporter plasmid harboring NBRE response element assessed as increase in luciferase activity incubated for 18 hrs by luciferase-reporter gene assay; details: SKNBE2, filed as modulator, dose 0.002-200 µM
[6] = molecular target: Nuclear receptor subfamily 4 group A member 2 (Homo sapiens) (UniProt P43354); test: Modulation of full length human Nurr1 expressed in PC12 cells co-transfected with luciferase reporter plasmid harboring NBRE response element assessed as increase in luciferase activity incubated for 18 hrs by luciferase-reporter gene assay; details: PC-12, filed as modulator, dose 0.002-200 µM
Method in brief: (§5)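 Here PC12 cells (FK-12 medium, 15% horse serum, 2.5% FBS, 37°C, 5% CO2) received full-length Nurr1 (2 μg) without RXRα, plus 3xNBRE- or 3xNurRE-luciferase reporter (6 μg), for 18 h. Cells were replated at 10,000/well for 4 h, then treated with ligand or vehicle in quadruplicate for 18 h. Luciferase luminescence was normalized to vehicle-treated cells. Results are mean ± s.e.m. (n=4) from 2 independent experiments, with one-way ANOVA against vehicle.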

[7] = molecular target: Nuclear receptor subfamily 4 group A member 2 (Homo sapiens) (UniProt P43354); test: Modulation of full length human Nurr1 expressed in PC12 cells co-transfected with RXRalpha and luciferase reporter plasmid harboring NBRE response element assessed as increase in luciferase activity incubated for 18 hrs by luciferase-reporter gene assay; details: PC-12, filed as modulator, dose 0.0002-200 µM
Method in brief: (§6)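 PC12 cells were grown at 37°C and 5% CO2 in […] medium with 15% horse serum and 2.5% FBS. They were transfected with full-length Nurr1 (1 μg) plus full-length RXRα (1 μg) and 3xNBRE- or 3xNurRE-luciferase reporter (6 μg) for 18 h, then replated at 10,000 cells/well for 4 h. Ligand or vehicle (water, ethanol or DMSO) was added in quadruplicate for 18 h. Luminescence was read as fold change over vehicle. Results are mean ± s.e.m., n=4, from 2 independent experiments, analysed by one-way ANOVA against vehicle.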

HEK-293T = test: Cytotoxicity in human HEK293T cells assessed as reduction in cell viability at 0.02 to 200 uM incubated for 18 hrs by Cell Titer-Glo assay; details: dose 0.02-200 µM; method in brief: as §3
[8] = molecular target: Nuclear receptor subfamily 4 group A member 2 (Homo sapiens) (UniProt P43354); test: Modulation of full length human Nurr1 expressed in SKNBE(2) cells co-transfected with RXRalpha and luciferase reporter plasmid harboring NBRE response element assessed as increase in luciferase activity incubated for 18 hrs by luciferase-reporter gene assay; details: SKNBE2, filed as modulator, dose 0.0002-200 µM; method in brief: as §2
PC-12 [9] = test: Cytotoxicity in rat PC-12 cells assessed as reduction in cell viability at 0.02 to 200 uM incubated for 18 hrs by Cell Titer-Glo assay; details: pc-12, 18 h, dose 0.02-200 µM; method in brief: as §3
[10] = molecular target: Nuclear receptor subfamily 4 group A member 2 (Homo sapiens) (UniProt P43354); test: Modulation of full length human Nurr1 expressed in HEK293T cells co-transfected with RXRalpha and luciferase reporter plasmid harboring NurRE response element assessed as increase in luciferase activity incubated for 18 hrs by luciferase-reporter gene assay; details: filed as modulator, dose 0.0002-200 µM; method in brief: as §4
[11] = molecular target: Nuclear receptor subfamily 4 group A member 2 (Homo sapiens) (UniProt P43354); test: Modulation of full length human Nurr1 expressed in PC12 cells co-transfected with luciferase reporter plasmid harboring NurRE response element assessed as increase in luciferase activity incubated for 18 hrs by luciferase-reporter gene assay; details: PC-12, filed as modulator, dose 0.002-200 µM; method in brief: as §5
[12] = molecular target: Nuclear receptor subfamily 4 group A member 2 (Homo sapiens) (UniProt P43354); test: Modulation of full length human Nurr1 expressed in HEK293T cells co-transfected with luciferase reporter plasmid harboring NBRE response element assessed as increase in luciferase activity incubated for 18 hrs by luciferase-reporter gene assay; details: filed as modulator, dose 0.002-200 µM; method in brief: as §4
PC-12 [13] = test: Modulation of Gal4-fused VP16 expressed in PC12 cells co-transfected with UAS repoter gene assessed as increase in luciferase activity at 0.02 to 200 uM incubated for 18 hrs by luciferase reporter gene assay; details: Human alphaherpesvirus 2, filed as modulator, dose 0.02-200 µM; method in brief: as §1
HEK293T = test: Modulation of Gal4-fused VP16 expressed in HEK293T cells co-transfected with UAS repoter gene assessed as increase in luciferase activity at 0.02 to 200 uM incubated for 18 hrs by luciferase reporter gene assay; details: Human alphaherpesvirus 2, filed as modulator, dose 0.02-200 µM; method in brief: as §1
[14] = molecular target: Nuclear receptor subfamily 4 group A member 2 (Homo sapiens) (UniProt P43354); test: Modulation of full length human Nurr1 expressed in PC12 cells co-transfected with RXRalpha and luciferase reporter plasmid harboring NurRE response element assessed as increase in luciferase activity incubated for 18 hrs by luciferase-reporter gene assay; details: PC-12, filed as modulator, dose 0.0002-200 µM; method in brief: as §6

Activity [1]: Dose-Dependent Effect | Activity [2]: Dose-Dependent Effect | Activity [3]: Dose-Dependent Effect | Activity [4]: Dose-Dependent Effect | Activity [5]: Dose-Dependent Effect | Activity [6]: Dose-Dependent Effect | Activity [7]: Dose-Dependent Effect | Activity [8]: Dose-Dependent Effect | Activity [10]: Dose-Dependent Effect | Activity [11]: Dose-Dependent Effect | Activity [12]: Dose-Dependent Effect | Activity [14]: Dose-Dependent Effect
SMILES: COc1ccc(-c2cc3onc(-c4ccccc4)c3c(=O)n2C)cc1
Activity (SKNBE2): Active | Activity (SK-N-BE(2)): Non-Toxic | Activity (HEK-293T): Non-Toxic | Activity (PC-12 [9]): Non-Toxic | Activity (PC-12 [13]): Active | Activity (HEK293T): Active
